Screening data deposited in PubChem BioAssay by The Scripps Research Institute Molecular Screening Center.
Hits are enriched below; roughly 3% of the tested compounds scored in any of these assays.
HTR1A agonist = activates the human 5-HT1a serotonin receptor | P08908 | CHO 5-HT1a Ga15 NFAT-bla reporter, FRET ratio; 0% basal, 100% maximal reference agonist | activation, % at 10 µM | 65,000 compounds, 0.56% hits | AID 567;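 active = activation above the screen-wide mean activation plus 3 SD, cut at about 19% in these data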
5HT1E ag = 5-HT1E (human) receptor agonism; AID 574; CHO 5-HT1E Ga15 NFAT-bla reporter, FRET; 0% DMSO wells, 100% control agonist wells; 65,000 compounds, 0.69% hits; activation, % at 6 µM;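 active = activation above a set limit, the screen-wide mean activation plus 3 SD, cut at about 8.5% in these data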
Target sequence (P28566 whole entry, looked up): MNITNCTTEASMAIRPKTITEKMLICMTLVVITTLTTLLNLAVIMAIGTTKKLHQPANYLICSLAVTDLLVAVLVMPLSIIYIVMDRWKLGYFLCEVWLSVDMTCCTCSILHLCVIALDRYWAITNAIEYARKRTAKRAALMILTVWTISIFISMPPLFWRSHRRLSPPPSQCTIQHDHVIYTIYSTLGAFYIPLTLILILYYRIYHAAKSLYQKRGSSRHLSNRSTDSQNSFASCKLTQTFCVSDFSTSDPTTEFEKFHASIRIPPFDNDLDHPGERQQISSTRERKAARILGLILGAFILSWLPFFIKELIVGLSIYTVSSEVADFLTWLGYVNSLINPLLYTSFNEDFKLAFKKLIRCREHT
5-HT1A blocker = 5-HT1a (human) receptor antagonism; P08908; inhibition, % at 10 µM; 62,000 compounds, 0.68% hits; AID 612; CHO 5-HT1a Ga15 NFAT-bla reporter, antagonist mode;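 active = inhibition above the mean of all tested compounds plus 3 SD, cut at about 43% in these data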;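 note: receptor stimulated by 5-CT agonist at 100 nM near EC80; beta-lactamase reporter measured by ratiometric fluorescence of a cleavable substrate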
5HT1E antag = blocks the human 5-HT1E serotonin receptor. AID 571. inhibition, % at 6 µM. CHO 5-HT1E Ga15 NFAT-bla reporter, FRET, antagonist. 65,000 compounds, 0.99% hits;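 active = inhibition above a set limit, the mean inhibition across every tested compound plus 3 SD, cut at about 29% in these data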;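 note: signal is the 460 over 535 nm emission ratio of beta-lactamase substrate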
S1P3 ag = S1P3 (human) receptor agonism; Q99500; S1P3 NFAT-BLA reporter cells, FRET ratio; relative to 1 µM S1P, basal subtracted; activation, % at 4.5 µM; 60,000 compounds, 0.1% hits; AID 373;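 active = activation above the screen-wide mean plus 3 SD, cut at about 4.5% in these data, passing the limit was not always enough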
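Material: Human S1P3 NFAT-BLA reporter CHO cells | Incubation: Overnight plating, 4 h compound 37 °C, 2 h substrate RT | Signal: FRET β-lactamase substrate fluorescence, excitation 405 nm, 460/535 nm emission ratio, background-subtracted | Compound: 4.5 µM final, single dose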
S1P1 ag pot = S1P1 (human) agonism or agonism potentiation | P21453 | S1P1 CRE-bla cells, forskolin, beta-lactamase FRET, potentiator mode; S1P1 agonist co-added at EC20, 2 nM; 100% = saturating reference agonist, 0% = basal | activation, % at 9.5 µM | 56,000 compounds, 0.57% hits | AID 449;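 active = activation above a cutoff set at the mean activation of all tested compounds plus 3 SD, cut at about 54% in these data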;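 note: forskolin at 4 µM as EC80 and the EC20 agonist is SEW2871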
Numbers stand for hits; – = inactive; · = no result shown.

SMILES	HTR1A agonist	5HT1E ag	5-HT1A blocker	5HT1E antag	S1P3 ag	S1P1 ag pot
CC1CC(C)CN(Cc2nc3c(c(=O)n(C)c(=O)n3C)n2Cc2ccccc2Cl)C1 (stereo unspecified)	–	–	–	–	–	–
Cn1c(-c2c(N)n(C3CCCC3)c3nc4ccccc4nc23)nc2ccccc21	–	–	77	77	–	71
COC(=O)C(CC(=O)c1ccc(Br)cc1)n1ccnc1 (stereo unspecified)	–	–	–	–	–	·
COc1cc(C2Nc3cccc4cccc(c34)N2)cc(OC)c1OC(C)=O	–	–	·	–	–	–
COCCN(C(=O)Cc1cccs1)c1nnc(-c2cccnc2)s1	–	–	–	–	–	–
c1cc(Nc2ncnc3sccc23)cc(-c2nnc3n2CCCCC3)c1	–	–	–	30	–	–
Cc1cc(/C=c2/sc3nc4ccccc4n3c2=O)c(C)n1-c1ccccn1	–	–	·	–	–	101
CCOc1ccc(CC(=O)N2CCN(c3ccc(N4CCOCC4)nn3)CC2)cc1OCC	–	–	–	–	–	–
Cc1ccccc1Cn1c(=N)n(CC(=O)c2ccco2)c2ccccc21	–	–	–	–	–	–
CCOC(=O)c1cc2c(ccn2C)n1CC(=O)N1CCN(c2ccccc2)CC1	–	–	–	–	–	–
Cn1c(=O)n(CCc2ccccc2)c(=O)c2c1nc1n2CCCN1c1ccc(F)cc1	–	–	–	–	–	–
CC(C)COC(=O)NCCOC(=O)Nc1cccc(Cl)c1	–	–	–	–	–	70
CCc1ccc2oc(-c3cc(N)cc(C)c3O)nc2c1	–	–	–	–	–	65
c1ccc2c(N3CCCC3)nc(-c3ccncc3)nc2c1	–	–	–	–	–	–
Cc1ccc2[nH]c3c(N4CCCCCC4)ncnc3c2c1	–	–	·	32	–	97
CCCCn1c(NC(=O)c2ccc(F)cc2)c(C#N)c2nc3ccccc3nc21	29	9.1	–	–	4.7	–
CC(Oc1ccccc1Br)C(=O)N1CCc2ccccc21 (stereo unspecified)	–	–	–	–	9.9	87
O=C1CCCN1CCC1CCN(C2CC(=O)N(c3ccc(Cl)cc3)C2=O)CC1 (stereo unspecified)	–	–	–	–	–	·
CC(=O)Cc1nsc(NC(=O)c2cc(-c3ccccc3Cl)oc2C)n1	–	–	–	–	–	–
CS(=O)(=O)c1nc(-c2ccco2)cc(C(F)(F)F)n1	–	–	103	100	·	·
CC1=C(C(=O)OCC2CCCO2)C(c2ccncc2)C2=C(CC(C)(C)CC2=O)N1 (stereo unspecified)	–	–	–	–	–	·
Oc1ccc(CNc2ccccc2F)c2cccnc12	–	–	–	–	–	–
Cc1cnc(C(=O)Nc2cccc(-c3nnc4n3CCCCC4)c2)cn1	–	–	–	–	–	–
O=C1CN(C(=O)COC(=O)c2ccccc2NC(=O)c2ccco2)c2ccccc2N1	–	–	–	–	–	–
c1cncc(-c2nc3cc(Cc4ccc5oc(-c6cccnc6)nc5c4)ccc3o2)c1	–	–	–	–	–	–
SMILES	HTR1A agonist	5HT1E ag	5-HT1A blocker	5HT1E antag	S1P3 ag	S1P1 ag pot
CCCCN=CC1=C(O)C(C(=O)OC)C(C)(C)CC1=O (stereo unspecified)	–	–	–	–	–	·
CCCc1nnc2n1N=C(c1ccc(OC)c(OC)c1)CS2	–	–	–	63	–	–
CC1(C)Cc2c(sc3nc(SCC#N)n(C4CCCCC4)c(=O)c23)CO1	–	–	·	–	–	–
COc1cccc(NC(=O)CC2(CC(=O)O)CCCC2)c1	–	–	–	–	–	–
c1csc(CCNc2ncnc3sc4c(c23)CCC4)c1	–	–	–	–	–	153
CCn1c2ccccc2c2nc3cc(S(=O)(=O)N4CCOCC4)ccc3nc21	–	–	–	50	–	–
C=CCn1c(=O)c2ccccc2n2c(SC(C)C(=O)Nc3nc(-c4ccccc4)cs3)nnc12 (stereo unspecified)	–	–	–	38	–	–
CCCCN(C)CCCNC(=O)Cn1c(=O)sc2ccccc21	–	70	–	–	·	·
COc1cccc(Cn2nnc(C(=O)NCc3ccc(F)cc3)c2N)c1	–	–	–	32	–	–
CCOC(=O)c1cc2sccc2n1CC(=O)c1ccc2c(c1)OCCO2	–	22	–	–	–	–
COCCN(C(=O)c1ccccc1)c1nnc(-c2cccnc2)s1	–	–	–	–	–	62
c1ccc(CN2CCN(c3ncnc4c3[nH]c3ccccc34)CC2)cc1	–	–	·	35	–	63
CCCc1ccc(Oc2cn[nH]c2-c2ccc(O)cc2O)cc1	–	–	–	–	–	74
CCOC(=O)C1=C(N)OC2=C(C(=O)CCC2)C1c1ccccc1OCC (stereo unspecified)	–	–	–	–	19	–
Cc1cc(Cl)ccc1OCc1nc(-c2ccc(O)cc2)n[nH]1	–	–	–	–	–	–
Cc1cccc2cc(C#N)c(N3CCN(C)CC3)nc12	–	23	–	–	–	–
COc1ccc2[nH]c3ccccc3c2c1	–	–	–	–	–	–
COc1ccc2ncn(-c3ccccc3)c2c1	–	–	–	–	–	68
Cc1cc(NC(=O)CSc2nc(-c3ccco3)cc(C(F)(F)F)n2)no1	–	–	59	68	–	–
COc1cccc(C2=CC(c3ccc(C)cc3)n3ncnc3N2)c1 (stereo unspecified)	–	–	–	29	–	–
CCC(C)(C)n1nnnc1C(CC(C)C)N1CCC(C(N)=O)CC1 (stereo unspecified)	–	–	–	–	–	–
O=C(COC(=O)C1CCCCC1)Nc1ccc(N2CCCCC2)cc1	–	–	–	–	·	·
Cc1ccc2[nH]c3c(N4CCN(Cc5ccccc5)CC4)ncnc3c2c1	–	–	·	–	–	–
CN(C)CCNC(=O)c1c(O)c2c([nH]c1=O)CCCC2	–	11	–	–	–	–
CCN(CC)c1ccc2cc(-c3nc4ccccc4[nH]3)c(=O)oc2c1	–	–	–	49	–	–
CCOC(=O)c1cc2c(ccn2C)n1Cc1ccccc1C	–	–	44	–	–	–
COc1cccc(OCCn2c(C)c(/C=N/n3cnnc3)c3ccccc32)c1	–	–	–	43	–	–
Cc1ccc(C)c(NC(=O)CSc2nc3c(c(=O)n2C)SC(C)C3)c1 (stereo unspecified)	–	–	–	–	–	–
O=c1/c(=C\c2cccnc2)sc2nc3ccccc3n12	–	–	–	–	–	–
